Experimental findings from publication PMC6777341 (ACS chemical neuroscience, 2017) are described below.

The structures appear in SMILES notation.

The test system of one series is MDCK-MDR1 cells. The experiment in a line: Bidirectional MDCK-MDR1 permeability assay. Type of series: in vitro ADME. The method in brief:
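MDCK-MDR1 cells at passage 5 were grown 3 days on polycarbonate Transwell supports in DMEM/10% FBS, then rinsed and equilibrated 30 min at 37 °C in HBSS with 10 mM HEPES, 0.25% BSA, pH 7.4, and TEER was measured. Test compound at 10 μM was added apically (A-to-B) or basolaterally (B-to-A) at 37 °C with agitation.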

Another series has as its target human NPFFR2 (Homo sapiens, UniProt Q9Y5X5). The series can be described thus: Lance cAMP assay, NPFFR2-CHO cells. Type of series: cell-based. To be noted: cAMP assay, FF2 cells. (In general: Cyclic AMP is a second messenger, typically raised through Gs and lowered through Gi signalling.)
In a further series the target is human NPFF2 receptor (Homo sapiens, UniProt Q9Y5X5). The experiment in a line: NPFF2 calcium mobilization assay. Type of series: cell-based. Conditions: calcium mobilization assay, FF2 cells. A general note: A change in cytosolic calcium serves as a functional read-out for many receptors and channels.
human NPFF2 receptor, sequence (Q9Y5X5 whole entry): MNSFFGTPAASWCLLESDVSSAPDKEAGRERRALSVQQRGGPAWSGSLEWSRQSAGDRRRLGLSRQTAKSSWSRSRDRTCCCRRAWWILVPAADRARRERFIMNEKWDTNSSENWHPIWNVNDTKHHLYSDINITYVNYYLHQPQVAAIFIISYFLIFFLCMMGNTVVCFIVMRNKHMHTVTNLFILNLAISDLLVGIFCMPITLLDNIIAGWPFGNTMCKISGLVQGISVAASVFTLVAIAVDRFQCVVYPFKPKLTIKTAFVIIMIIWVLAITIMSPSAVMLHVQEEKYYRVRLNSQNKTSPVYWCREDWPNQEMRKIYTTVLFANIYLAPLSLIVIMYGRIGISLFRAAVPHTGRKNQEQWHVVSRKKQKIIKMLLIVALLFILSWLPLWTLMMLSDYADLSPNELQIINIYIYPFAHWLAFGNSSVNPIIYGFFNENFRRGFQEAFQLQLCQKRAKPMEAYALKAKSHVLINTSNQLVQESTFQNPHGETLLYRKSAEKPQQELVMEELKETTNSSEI
In a further series the target is human NPFF1 receptor (Homo sapiens, UniProt Q9GZQ6). The series can be described thus: NPFF1 calcium mobilization assay. Type of series: cell-based. To be noted: calcium mobilization assay, NPFF1 cells.
human NPFF1 receptor, sequence (Q9GZQ6 whole entry): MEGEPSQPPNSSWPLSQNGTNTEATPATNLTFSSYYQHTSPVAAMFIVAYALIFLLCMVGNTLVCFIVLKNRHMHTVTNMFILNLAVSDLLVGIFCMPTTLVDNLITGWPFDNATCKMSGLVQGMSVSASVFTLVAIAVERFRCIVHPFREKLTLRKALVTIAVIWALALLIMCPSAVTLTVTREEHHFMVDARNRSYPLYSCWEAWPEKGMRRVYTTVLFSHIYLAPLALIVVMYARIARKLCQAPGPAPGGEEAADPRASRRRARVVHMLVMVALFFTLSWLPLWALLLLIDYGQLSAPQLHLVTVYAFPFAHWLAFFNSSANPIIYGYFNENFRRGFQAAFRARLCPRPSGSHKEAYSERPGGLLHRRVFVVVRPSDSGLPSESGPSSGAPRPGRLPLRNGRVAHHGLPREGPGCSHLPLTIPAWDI
Series [1] relates to fentanyl-induced hyperalgesia. The experiment in a line: Fentanyl-induced hyperalgesia. To be noted: rats, i.p., day 1 after fentanyl, N=6. Type of series: in vivo, rat.
The next series addresses human NPFFR1 (Homo sapiens, UniProt Q9GZQ6). The experiment in a line: Lance cAMP assay, NPFFR1-CHO cells. Type of series: cell-based.

human NPFFR1, sequence (Q9GZQ6 whole entry): as above
human NPFFR2, sequence (Q9Y5X5 whole entry): as the sequence (Q9Y5X5 whole entry) above

Turning to `CCCCCNC(=O)[C@@H]1C[C@H](NCc2ccc(OC)cc2)CN1Cc1ccccc1Cl` [Compound 16, (2S,4S)-1-[(2-Chlorophenyl)methyl]-4-{[(4-methoxyphenyl)methyl]amino}-N-pentylpyrrolidine-2-carboxamide], the “rate B to A” value in the series with MDCK-MDR1 cells (MDCK-MDR1) came to 6.7e-06 cm/s. In addition, in the series with MDCK-MDR1 cells (MDCK-MDR1), the “rate apical (A) to basolateral (B)” value was 7.6e-06 cm/s. In addition, the Pgp substrate status result in the series with MDCK-MDR1 cells (as indicated by the efflux ratio) is given as “not Pgp substrates”. Further, the “Hill slope of NPFF + compound curve” value at human NPFFR2 was 1.3; on human NPFF2 receptor, 1.1; on human NPFF1 receptor, 1.7; at human NPFFR1 (cAMP assay, NPFF1 cells), 1.3. The “doses significantly different from vehicle (Bonferroni post hoc)” value in series [1] is “significant differences at 10 and 32 mg/kg”. Also, the Kb at human NPFFR1 was determined as 0.36 ± 0.08 µM.
